Data reported in ChEMBL document CHEMBL3397004, “Furan-based acetylating agent for the chemical modification of proteins” (Bioorg Med Chem, 2015).
The source made the active and inactive calls. The calls are words filed in the database; no cut-off is given here.

Key:
[1] = target: Cytochrome c (Bos taurus) (UniProt P62894); assay: Induction of chemical modification in bovine heart cytochrome c in phosphate buffer assessed as disappearance of peak at 530 nm and appearance of new peaks at 522 and 551 nm at pH 7.4 after overnight incubation by UV-vis spectrophotometry
Sequence of Cytochrome c (Bos taurus) (P62894 whole entry): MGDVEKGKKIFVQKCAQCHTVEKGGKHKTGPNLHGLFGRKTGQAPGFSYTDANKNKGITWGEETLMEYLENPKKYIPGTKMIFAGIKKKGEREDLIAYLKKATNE
Method in brief: (§1)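 Cytochrome c (50 µM) incubated overnight at 37 °C, pH 7.4, with 2 mM BAMF or 2 mM aspirin in phosphate buffer. UV–vis spectra recorded about 350–600 nm (Soret and Q-band region) and compared with native protein.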

[2] = target: Cytochrome c (Bos taurus) (UniProt P62894); assay: Induction of chemical modification in bovine heart cytochrome c in phosphate buffer assessed as appearance of new peak at 414 nm at 2 mM at pH 7.4 after overnight incubation by UV-vis spectrophotometry; method in brief: as §1
[3] = target: Cytochrome c (Bos taurus) (UniProt P62894); assay: Induction of chemical modification in bovine heart cytochrome c tertiary structure in phosphate buffer assessed as intact band at 695 nm at pH 7.4 after overnight incubation by UV-vis spectrophotometry
Method in brief: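 Cytochrome c modified overnight at 37 °C in 50 mM phosphate pH 7.4 with BAMF. UV–vis absorbance scanned 600–800 nm to monitor the 695 nm Met-80–heme ligand band, compared with native protein.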

[4] = target: Cytochrome c (Bos taurus) (UniProt P62894); assay: Induction of chemical modification in bovine heart cytochrome c in phosphate buffer assessed as adduct formation at heme center at 2 mM at pH 7.4 after 1 hr by UV-vis spectrophotometry
Method in brief: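 Cytochrome c treated with 2 mM acetylating agent in phosphate buffer pH 7.4. Heme redox/reduction kinetics followed by absorbance at 550 nm over 1 h, with aspirin at 2 mM as the reference acetylating agent.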

[5] = target: Cytochrome c (Bos taurus) (UniProt P62894); assay: Induction of chemical modification in bovine heart cytochrome c assessed as change in negative peaks of at 282 nm and 289 nm of tyrosyl side chains at 0.3 to 1.2 mM by circular dichroism analysis
[6] = target: Cytochrome c (Bos taurus) (UniProt P62894); assay: Induction of chemical modification in bovine heart cytochrome c tertiary structure assessed as effect on adduct formation at 0.3 to 1.2 mM by circular dichroism analysis
[7] = target: Lysozyme C (Gallus gallus) (UniProt P00698); assay: Induction of chemical modification in chicken egg white lysozyme tertiary structure assessed as effect on adduct formation at 0.3 to 1.2 mM by circular dichroism analysis
Sequence of Lysozyme C (Gallus gallus) (P00698 whole entry): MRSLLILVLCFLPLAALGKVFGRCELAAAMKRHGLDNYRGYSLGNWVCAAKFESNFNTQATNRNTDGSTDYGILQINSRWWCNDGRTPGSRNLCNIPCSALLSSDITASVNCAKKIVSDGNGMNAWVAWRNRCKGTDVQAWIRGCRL

[8] = target: Cytochrome c (Bos taurus) (UniProt P62894); assay: Induction of chemical modification in bovine heart cytochrome c assessed as exposure of hydrophobic core at 0.3 to 1.2 mM by ANS staining-based fluorescence assay
Method in brief: (§2)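 Proteins (50 µM) modified overnight at 37 °C with BAMF (0.3–1.2 mM) in 50 mM phosphate pH 7.4, then measured at 5 µM. ANS was used at 16-fold over protein. Excitation 360 nm, emission 400–600 nm, slits 10 nm, 3 mm quartz cell. Blanks subtracted, each spectrum at least three times.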

[9] = target: Lysozyme C (Gallus gallus) (UniProt P00698); assay: Induction of chemical modification in chicken egg white lysozyme assessed as exposure of hydrophobic core at 0.3 to 1.2 mM by ANS staining-based fluorescence assay; method in brief: as §2
[10] = target: Cytochrome c (Bos taurus) (UniProt P62894); assay: Induction of chemical modification in bovine heart cytochrome c assessed as denaturation temperature at 0.3 mM by UV-vis spectrophotometry (Tm = 56.5 +/- 0.1 degC)
[11] = target: Cytochrome c (Bos taurus) (UniProt P62894); assay: Induction of chemical modification in bovine heart cytochrome c assessed as denaturation temperature at 0.6 mM by UV-vis spectrophotometry (Tm = 56.5 +/- 0.1 degC)
[12] = target: Cytochrome c (Bos taurus) (UniProt P62894); assay: Induction of chemical modification in bovine heart cytochrome c assessed as denaturation temperature at 0.9 mM by UV-vis spectrophotometry (Tm = 56.5 +/- 0.1 degC)
[13] = target: Cytochrome c (Bos taurus) (UniProt P62894); assay: Induction of chemical modification in bovine heart cytochrome c assessed as denaturation temperature at 1.2 mM by UV-vis spectrophotometry (Tm = 56.5 +/- 0.1 degC)
[14] = target: Lysozyme C (Gallus gallus) (UniProt P00698); assay: Induction of chemical modification in chicken egg white lysozyme assessed as effect on enzyme activity at 0.3 to 1.2 mM by UV-vis spectrophotometry
Method in brief: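 Lysozyme (50 µM) modified overnight at 37 °C with 0.3, 0.6, 0.9 or 1.2 mM BAMF in 50 mM phosphate pH 7.4. Hydrolytic activity read turbidimetrically as the fall in A450 of a bacterial cell suspension over 1500 s. Specific activity plotted against BAMF concentration.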

[15] = target: Cytochrome c (Bos taurus) (UniProt P62894); assay: Induction of chemical modification in bovine heart cytochrome c assessed as additional peaks at 1.2 mM at pH 7.4 by ESI-MS spectroscopic technique
[16] = target: Cytochrome c (Bos taurus) (UniProt P62894); assay: Induction of chemical modification in bovine heart cytochrome c in phosphate buffer assessed as appearance of new peak at 413 nm at 2 mM at pH 7.4 after overnight incubation by UV-vis spectrophotometry; method in brief: as §1

Compound	Activity [1]	Activity [2]	Activity [3]	Activity [4]	Activity [5]	Activity [6]	Activity [7]	Activity [8]	Activity [9]	Tm [10] [°C]	Tm [11] [°C]	Tm [12] [°C]	Tm [13] [°C]	Activity [14]	Activity [15]	Activity [16]
CC(=O)OCc1ccc(COC(C)=O)o1	Active	Active	inactive	Active	inactive	inactive	inactive	inactive	inactive	54.8	54.7	53.8	53	inactive	Active	–
CC(=O)Oc1ccccc1C(=O)O	–	–	–	–	–	–	–	–	–	–	–	–	–	–	–	Active
